Values belong to the compound of their own block, whether it stands above or below them. The source made the active and inactive calls. No cut-off for these calls is given here.
Assays:
[1] = Inhibition of Wnt3A/[…] pathway activity in mouse L cell expressing Wnt3a assessed as decrease in phosphorylated Dvl2 level at 10 uM after 24 hrs by Western blot analysis; format: cell-based
Axin-2 (Homo sapiens) [2] = target: Axin-2 (Homo sapiens) (UniProt Q9Y2T1); assay: Induction of Axin2 accumulation in human DLD1 cells by Western blot analysis; format: cell-based; settings: DLD-1
Outline: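 DLD-1 cells exposed to IWR compound at 10μM for a 48 hr assay period; protein levels assessed by Western blot of cell lysates.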

[3] = Inhibition of Wnt2/beta-[…] pathway activity in mouse L cell expressing Wnt2 and STF assessed as decreased firefly luciferase reporter expression; format: cell-based
[4] = Inhibition of Wnt3A/[…] pathway activity in mouse L cell expressing Wnt3A and STF assessed as decreased firefly luciferase reporter expression; format: cell-based
Outline: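 L-Wnt-STF cells (mouse L-cells stably carrying SuperTopFlash firefly luciferase reporter, control reporter and Wnt3A expression construct), ~5K per well; compounds added 24 hrs after seeding; luciferase activities read 24 hrs later; IC50s calculated from these dose-dependent assays.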

[5] = Inhibition of Wnt3A/[…] pathway activity in mouse L cell expressing Wnt3a assessed as decrease in phosphorylated Lrp6 level at 10 uM after 24 hrs by Western blot analysis; format: cell-based
DLD-1 [6] = assay: Decrease in beta-[…] accumulation in human DLD1 cells expressing in APC mutant; format: functional, cell-based
[7] = Inhibition of Wnt/beta-[…] pathway activity in mouse L cell expressing Wnt and STF assessed as decreased firefly luciferase reporter expression; format: cell-based
[8] = Inhibition of Wnt3A/[…] pathway activity in mouse L cell expressing Wnt3a assessed as inhibition of […] accumulation at 10 uM after 24 hrs by Western blot analysis; format: cell-based
[9] = Inhibition of Wnt1/beta-[…] pathway activity in mouse L cell expressing Wnt1 and STF assessed as decreased firefly luciferase reporter expression; format: cell-based
Danio rerio = organism: Danio rerio; assay: Inhibition of caudal fin regeneration after mechanical resection in zebrafish at 10 uM after 7 days; format: functional, organism-based
Outline: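 Zebrafish 3-6 months old anaesthetized in 0.02% Tricaine; half of caudal fin resected with razor blade; kept at 28°C in tank water with 10μM compound or DMSO; water and compound replenished daily over assay period.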

Axin-2 (Homo sapiens) [10] = target: Axin-2 (Homo sapiens) (UniProt Q9Y2T1); assay: Induction of Axin2 stabilization in human DLD1 cells assessed as inhibition of Wnt/beta-[…] pathway; format: cell-based; settings: DLD-1
DLD-1 [11] = assay: Inhibition of Axin2 protein degradation in human DLD1 cells by Western blot analysis in presence of 100 uM cyclohexamide; format: functional, cell-based
Outline: (§1)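 DLD-1 cells treated over a 48 hr assay period with IWR compound (10μM), with or without cycloheximide (100μM); Axin2 protein assessed by Western blot.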

L929 = assay: Decrease in beta-[…] accumulation in APC-deficient mouse L cell; format: functional, cell-based
Cos1 = assay: Effect on Axin2 subcellular redistribution in african green monkey Cos1 cells by immunostaining method; format: cell-based; settings: Chlorocebus aethiops
[12] = target: Protein Wnt (Danio rerio) (UniProt Q6IYD9); settings: 10 uM
HEK293 = assay: Effect on interaction between Axin1-GFP and PP2A in HEK293 cell lysate at 10 uM by Western blot analysis; format: cell-based; settings: Homo sapiens
DLD-1 [13] = assay: Inhibition of Axin2 protein degradation in human DLD1 cells by Western blot analysis; format: functional, cell-based; outline: as §1
L [14] = assay: Effect on proteasome in mouse L cell expressing Wnt assessed as accumulation of beta-[…] by Western blot analysis
Outline: (§2)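 L-Wnt-STF cells (L-cells stably carrying Wnt3A, STF firefly luciferase reporter and control reporter) treated with IWR (10μM) or IWP (5μM) compounds, with or without cycloheximide (100μM), over 48 hrs; lysates probed by Western blot.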

L [15] = assay: Effect on proteasome in mouse L cell expressing Wnt assessed as accumulation of Axin1 by Western blot analysis; outline: as §2
[16] = Inhibition of Notch pathway in mouse L cells at 2.5 uM
[17] = target: T1, Protein-serine O-palmitoleoyltransferase porcupine (Mus musculus) (UniProt Q9JJJ7); assay: Effect on porcn Endoplasmic reticulum localization in mouse L cell expressing Wnt and STF; format: cell-based
T1 sequence (whole entry): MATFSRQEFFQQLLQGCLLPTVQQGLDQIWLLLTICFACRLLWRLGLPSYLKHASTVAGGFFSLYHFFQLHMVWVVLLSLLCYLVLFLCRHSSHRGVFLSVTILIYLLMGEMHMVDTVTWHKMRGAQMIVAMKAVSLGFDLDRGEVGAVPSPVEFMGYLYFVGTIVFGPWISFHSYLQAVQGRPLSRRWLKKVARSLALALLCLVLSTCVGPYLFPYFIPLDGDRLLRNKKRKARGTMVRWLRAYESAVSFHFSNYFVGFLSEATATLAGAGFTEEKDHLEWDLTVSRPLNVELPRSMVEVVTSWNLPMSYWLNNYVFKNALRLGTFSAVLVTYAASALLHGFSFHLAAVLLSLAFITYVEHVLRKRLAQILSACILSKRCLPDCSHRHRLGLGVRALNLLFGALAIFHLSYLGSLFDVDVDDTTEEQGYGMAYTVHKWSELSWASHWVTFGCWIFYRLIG

[18] = target: Lysophospholipid acyltransferase 5 (Mus musculus) (UniProt Q91V01); assay: Inhibition of MBOAT5 mediated Wnt3a pathway activity in mouse L cell expressing Wnt3a assessed as decreased firefly luciferase reporter expression at 0.25 uM to 1 uM; format: cell-based
[19] = target: Sterol O-acyltransferase 1 (Mus musculus) (UniProt Q61263); assay: Inhibition of ACAT mediated Wnt3a pathway activity in mouse L cell expressing Wnt3a assessed as decreased firefly luciferase reporter expression at 0.25 uM to 1 uM; format: cell-based
[20] = target: Protein-cysteine N-palmitoyltransferase HHAT (Mus musculus) (UniProt Q8BMT9); assay: Inhibition of HHAT mediated Wnt pathway activity in mouse L cell expressing Wnt3a assessed as decreased firefly luciferase reporter expression at 0.25 uM to 1 uM; format: cell-based
[21] = target: Protein Wnt-3a (Homo sapiens) (UniProt P56704); assay: Inhibition of Wnt3A activity in mouse L cell expressing Wnt3A and STF and overexpressing Evi assessed as decreased firefly luciferase reporter expression at 0.25 uM to 1 uM; format: cell-based
[22] = Inhibition of Wnt3A/[…] pathway activity in mouse L cell expressing Wnt3a assessed as decrease in phosphorylated Dvl2 level at 5 uM after 24 hrs by Western blot analysis; format: cell-based
[23] = target: T2, Protein-serine O-palmitoleoyltransferase porcupine (Homo sapiens) (UniProt Q9H237); assay: Displacement of IWP-PB from porcn in HEK293 lysate by Western blot analysis
T2 sequence (whole entry): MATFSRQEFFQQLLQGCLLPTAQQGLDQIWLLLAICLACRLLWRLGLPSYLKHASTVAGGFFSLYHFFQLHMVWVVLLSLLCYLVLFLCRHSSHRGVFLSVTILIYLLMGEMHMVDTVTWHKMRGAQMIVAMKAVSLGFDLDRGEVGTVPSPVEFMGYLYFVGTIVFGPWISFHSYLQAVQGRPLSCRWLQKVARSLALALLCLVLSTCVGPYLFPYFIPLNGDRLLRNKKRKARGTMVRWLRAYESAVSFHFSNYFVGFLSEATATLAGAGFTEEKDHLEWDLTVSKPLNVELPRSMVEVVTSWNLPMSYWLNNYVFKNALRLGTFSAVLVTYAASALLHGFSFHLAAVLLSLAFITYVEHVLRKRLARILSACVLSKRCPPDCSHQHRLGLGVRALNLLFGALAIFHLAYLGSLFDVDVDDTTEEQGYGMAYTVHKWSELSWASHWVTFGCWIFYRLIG

[24] = target: Membrane-bound glycerophospholipid O-acyltransferase 1 (Mus musculus) (UniProt Q8BH98); assay: Inhibition of MBOAT1 mediated Wnt3a pathway activity in mouse L cell expressing Wnt3a assessed as decreased firefly luciferase reporter expression at 0.25 uM to 1 uM; format: cell-based
[25] = target: Membrane-bound ghrelin O-acyltransferase MBOAT4 (Mus musculus) (UniProt P0C7A3); assay: Inhibition of GOAT mediated Wnt3a pathway activity in mouse L cell expressing Wnt3a assessed as decreased firefly luciferase reporter expression at 0.25 uM to 1 uM; format: cell-based
[26] = target: Protein Wnt-3a (Mus musculus) (UniProt P27467); assay: Inhibition of Wnt3A palmitoylation in mouse L cell expressing Wnt3a and overexpressing porcn by detergent solubility fractionation assessed as [3H]palmitate incorporation at 2.5 uM by autoradiography method
[27] = Inhibition of Wnt3A/[…] pathway activity in mouse L cell expressing Wnt3a assessed as decrease in phosphorylated Lrp6 level at 5 uM after 24 hrs by Western blot analysis; format: cell-based
[28] = target: Protein Wnt-3a (Homo sapiens) (UniProt P56704); assay: Inhibition of lipidation of Wnt3A expressed in mouse L cell at 2 uM by detergent solubility fractionation assay; format: cell-based
[29] = target: Protein Wnt-3a (Homo sapiens) (UniProt P56704); assay: Inhibition of Wnt3A secretion in mouse L cell expressing Wnt3a overexpressing Evi assessed as decreased Gaussia luciferase reporter expression at 0.25 uM to 1 uM; format: cell-based
Outline: (§3)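 Wnt secretion test: L-cells transiently transfected with Wnt-Gaussia luciferase fusion construct, incubated with compounds immediately after transfection, GL activity measured 48 hrs later.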

[30] = target: T1, Protein-serine O-palmitoleoyltransferase porcupine (Mus musculus); assay: Inhibition of porcn-mediated Wnt5A palmitoylation in mouse L cell expressing Wnt5A and STF by detergent solubility fractionation assessed as [3H]palmitate incorporation at 2 uM by autoradiography method; format: cell-based
[31] = target: Protein Wnt-3a (Mus musculus) (UniProt P27467); assay: Inhibition of Wnt3A lipidation in mouse L cell expressing Wnt3a and overexpressing porcn at 2 uM by detergent solubility fractionation assay; format: cell-based
[32] = Inhibition of Wnt3A/[…] pathway activity in mouse L cell expressing Wnt3a assessed as inhibition of […] accumulation at 5 uM after 24 hrs by Western blot analysis; format: cell-based
[33] = target: Protein Wnt-3a (Homo sapiens) (UniProt P56704); assay: Inhibition of Wnt3A activity in mouse L cell expressing Wnt3A and STF and overexpressing porcn assessed as decreased firefly luciferase reporter expression at 0.25 uM to 1 uM; format: cell-based
[34] = target: Membrane-bound glycerophospholipid O-acyltransferase 2 (Mus musculus) (UniProt Q8R3I2); assay: Inhibition of MBOAT2 mediated Wnt3a pathway activity in mouse L cell expressing Wnt3a assessed as decreased firefly luciferase reporter expression at 0.25 uM to 1 uM; format: cell-based
[35] = target: T2, Protein-serine O-palmitoleoyltransferase porcupine (Homo sapiens); assay: Inhibition of porcn-mediated Shh palmitoylation in human DLD1 lysate by detergent solubility fractionation assessed as [3H]palmitate incorporation at 2.5 uM by autoradiography method
[36] = target: T1, Protein-serine O-palmitoleoyltransferase porcupine (Mus musculus); assay: Increase in porcn levels in mouse L cell expressing Wnt and STF; format: cell-based
[37] = target: Protein Wnt-3a (Homo sapiens) (UniProt P56704); assay: Inhibition of palmitoylation of Wnt3A expressed in mouse L cell by detergent solubility fractionation assessed as [3H]palmitate incorporation at 2.5 uM by autoradiography method; format: cell-based
[38] = target: Protein Wnt-3a (Homo sapiens) (UniProt P56704); assay: Inhibition of Wnt3A secretion in mouse L cell expressing Wnt3a overexpressing porcn assessed as decreased Gaussia luciferase reporter expression at 0.25 uM to 1 uM; format: cell-based; outline: as §3

Chain of Axin-2 (Homo sapiens) (Q9Y2T1 whole entry): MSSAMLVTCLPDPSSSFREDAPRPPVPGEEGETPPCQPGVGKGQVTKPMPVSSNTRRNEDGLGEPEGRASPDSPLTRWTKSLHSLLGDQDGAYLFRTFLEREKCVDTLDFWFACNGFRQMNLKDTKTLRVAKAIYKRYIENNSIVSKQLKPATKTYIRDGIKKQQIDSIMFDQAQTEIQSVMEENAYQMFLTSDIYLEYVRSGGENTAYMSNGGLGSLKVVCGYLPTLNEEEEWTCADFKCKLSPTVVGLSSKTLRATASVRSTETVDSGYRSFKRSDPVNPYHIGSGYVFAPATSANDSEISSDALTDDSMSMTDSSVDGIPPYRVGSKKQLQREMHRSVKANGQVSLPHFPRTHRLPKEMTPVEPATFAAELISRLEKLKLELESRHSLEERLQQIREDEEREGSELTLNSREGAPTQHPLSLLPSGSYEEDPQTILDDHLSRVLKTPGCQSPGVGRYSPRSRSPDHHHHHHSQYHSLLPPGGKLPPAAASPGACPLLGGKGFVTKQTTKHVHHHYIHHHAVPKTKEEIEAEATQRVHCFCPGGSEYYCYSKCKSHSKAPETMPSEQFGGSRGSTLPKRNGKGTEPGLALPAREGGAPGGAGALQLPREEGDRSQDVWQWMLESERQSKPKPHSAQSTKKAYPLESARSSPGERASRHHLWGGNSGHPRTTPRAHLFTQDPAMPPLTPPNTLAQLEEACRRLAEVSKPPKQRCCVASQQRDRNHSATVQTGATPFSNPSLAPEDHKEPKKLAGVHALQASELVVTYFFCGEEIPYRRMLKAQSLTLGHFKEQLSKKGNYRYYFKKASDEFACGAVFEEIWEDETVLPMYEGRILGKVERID
Chain of Protein Wnt-3a (Homo sapiens) (P56704 whole entry, the tested form may be a part): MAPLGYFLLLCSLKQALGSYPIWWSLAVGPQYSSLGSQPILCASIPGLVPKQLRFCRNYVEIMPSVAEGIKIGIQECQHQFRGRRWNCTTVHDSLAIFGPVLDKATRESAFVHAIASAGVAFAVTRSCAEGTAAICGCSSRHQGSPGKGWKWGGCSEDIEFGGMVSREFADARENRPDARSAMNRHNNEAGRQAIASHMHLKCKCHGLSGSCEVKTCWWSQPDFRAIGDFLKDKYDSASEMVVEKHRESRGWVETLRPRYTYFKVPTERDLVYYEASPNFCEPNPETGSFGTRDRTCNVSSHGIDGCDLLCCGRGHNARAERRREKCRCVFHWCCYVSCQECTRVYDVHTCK
Chain of Protein Wnt-3a (Mus musculus) (P27467 whole entry): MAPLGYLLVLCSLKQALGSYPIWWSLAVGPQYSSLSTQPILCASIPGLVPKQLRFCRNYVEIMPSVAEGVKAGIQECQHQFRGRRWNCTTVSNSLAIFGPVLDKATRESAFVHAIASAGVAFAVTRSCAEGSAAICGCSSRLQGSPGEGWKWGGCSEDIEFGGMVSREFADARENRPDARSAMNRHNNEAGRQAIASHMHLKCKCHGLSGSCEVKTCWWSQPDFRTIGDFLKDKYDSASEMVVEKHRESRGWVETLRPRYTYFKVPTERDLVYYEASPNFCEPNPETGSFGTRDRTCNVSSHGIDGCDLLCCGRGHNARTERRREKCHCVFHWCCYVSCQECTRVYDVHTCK
Chain of Sterol O-acyltransferase 1 (Mus musculus) (Q61263 whole entry): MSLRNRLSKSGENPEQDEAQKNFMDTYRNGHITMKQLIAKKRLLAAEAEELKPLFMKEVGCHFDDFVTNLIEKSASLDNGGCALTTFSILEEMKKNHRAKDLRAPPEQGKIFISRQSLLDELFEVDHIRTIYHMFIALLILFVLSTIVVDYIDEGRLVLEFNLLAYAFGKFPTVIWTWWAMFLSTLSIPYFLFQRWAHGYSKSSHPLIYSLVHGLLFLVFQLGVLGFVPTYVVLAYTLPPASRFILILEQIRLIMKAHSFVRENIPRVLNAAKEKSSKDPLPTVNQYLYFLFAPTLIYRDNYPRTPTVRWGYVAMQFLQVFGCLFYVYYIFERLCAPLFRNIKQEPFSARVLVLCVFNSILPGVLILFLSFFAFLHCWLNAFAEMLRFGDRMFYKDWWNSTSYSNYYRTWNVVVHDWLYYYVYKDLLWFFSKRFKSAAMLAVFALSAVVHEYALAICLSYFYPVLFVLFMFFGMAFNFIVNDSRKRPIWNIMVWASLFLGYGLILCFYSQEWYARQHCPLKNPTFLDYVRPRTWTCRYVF
Chain of Protein Wnt (Danio rerio) (Q6IYD9 as listed by the source): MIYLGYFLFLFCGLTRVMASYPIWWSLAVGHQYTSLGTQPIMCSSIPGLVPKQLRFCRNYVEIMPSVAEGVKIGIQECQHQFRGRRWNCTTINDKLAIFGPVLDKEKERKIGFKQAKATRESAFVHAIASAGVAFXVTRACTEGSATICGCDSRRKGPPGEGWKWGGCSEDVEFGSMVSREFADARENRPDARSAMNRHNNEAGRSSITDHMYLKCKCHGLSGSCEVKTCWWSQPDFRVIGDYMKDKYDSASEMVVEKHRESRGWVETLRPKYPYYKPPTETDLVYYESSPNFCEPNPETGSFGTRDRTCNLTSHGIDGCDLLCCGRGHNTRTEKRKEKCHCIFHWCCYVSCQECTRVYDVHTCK
Chain of Membrane-bound glycerophospholipid O-acyltransferase 1 (Mus musculus) (Q8BH98 whole entry): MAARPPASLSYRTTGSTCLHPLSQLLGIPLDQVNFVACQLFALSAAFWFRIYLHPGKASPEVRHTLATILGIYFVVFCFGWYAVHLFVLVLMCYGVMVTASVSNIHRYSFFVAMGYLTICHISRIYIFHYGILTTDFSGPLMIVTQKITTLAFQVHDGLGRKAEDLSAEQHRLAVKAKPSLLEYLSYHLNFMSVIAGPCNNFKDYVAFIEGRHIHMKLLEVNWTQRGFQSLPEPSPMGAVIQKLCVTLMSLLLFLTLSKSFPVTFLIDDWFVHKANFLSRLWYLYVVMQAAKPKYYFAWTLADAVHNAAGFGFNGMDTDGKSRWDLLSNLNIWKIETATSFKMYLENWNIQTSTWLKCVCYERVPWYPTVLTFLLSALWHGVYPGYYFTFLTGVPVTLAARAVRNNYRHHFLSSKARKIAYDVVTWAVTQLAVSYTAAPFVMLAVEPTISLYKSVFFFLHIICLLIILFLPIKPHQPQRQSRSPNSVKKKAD
Chain of Lysophospholipid acyltransferase 5 (Mus musculus) (Q91V01 whole entry): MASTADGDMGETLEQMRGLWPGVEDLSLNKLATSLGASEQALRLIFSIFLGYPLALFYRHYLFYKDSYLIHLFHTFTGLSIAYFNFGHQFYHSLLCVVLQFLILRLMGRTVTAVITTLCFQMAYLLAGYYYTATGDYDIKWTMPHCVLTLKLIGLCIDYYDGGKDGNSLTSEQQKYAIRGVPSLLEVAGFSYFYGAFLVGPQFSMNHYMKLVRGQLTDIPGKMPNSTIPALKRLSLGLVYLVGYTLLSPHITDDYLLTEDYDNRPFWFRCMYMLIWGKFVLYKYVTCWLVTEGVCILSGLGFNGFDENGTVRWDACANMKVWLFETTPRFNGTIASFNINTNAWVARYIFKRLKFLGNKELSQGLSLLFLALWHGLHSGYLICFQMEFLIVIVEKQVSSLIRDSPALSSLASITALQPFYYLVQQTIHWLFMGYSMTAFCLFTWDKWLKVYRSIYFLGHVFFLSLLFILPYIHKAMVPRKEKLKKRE
Chain of Membrane-bound glycerophospholipid O-acyltransferase 2 (Mus musculus) (Q8R3I2 whole entry): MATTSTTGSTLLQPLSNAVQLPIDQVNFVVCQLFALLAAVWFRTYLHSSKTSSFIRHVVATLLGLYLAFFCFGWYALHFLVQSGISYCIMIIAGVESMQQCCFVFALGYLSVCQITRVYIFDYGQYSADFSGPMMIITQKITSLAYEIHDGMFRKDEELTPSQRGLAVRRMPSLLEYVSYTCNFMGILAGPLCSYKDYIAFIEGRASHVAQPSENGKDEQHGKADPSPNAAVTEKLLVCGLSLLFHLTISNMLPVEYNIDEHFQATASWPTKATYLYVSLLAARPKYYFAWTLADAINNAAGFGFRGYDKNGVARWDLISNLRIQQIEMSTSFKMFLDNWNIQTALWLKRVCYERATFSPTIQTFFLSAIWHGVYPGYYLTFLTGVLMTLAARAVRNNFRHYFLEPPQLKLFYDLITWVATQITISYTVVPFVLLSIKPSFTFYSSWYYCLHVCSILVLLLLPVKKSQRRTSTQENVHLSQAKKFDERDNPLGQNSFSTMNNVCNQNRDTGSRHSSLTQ
Chain of Protein-cysteine N-palmitoyltransferase HHAT (Mus musculus) (Q8BMT9 whole entry): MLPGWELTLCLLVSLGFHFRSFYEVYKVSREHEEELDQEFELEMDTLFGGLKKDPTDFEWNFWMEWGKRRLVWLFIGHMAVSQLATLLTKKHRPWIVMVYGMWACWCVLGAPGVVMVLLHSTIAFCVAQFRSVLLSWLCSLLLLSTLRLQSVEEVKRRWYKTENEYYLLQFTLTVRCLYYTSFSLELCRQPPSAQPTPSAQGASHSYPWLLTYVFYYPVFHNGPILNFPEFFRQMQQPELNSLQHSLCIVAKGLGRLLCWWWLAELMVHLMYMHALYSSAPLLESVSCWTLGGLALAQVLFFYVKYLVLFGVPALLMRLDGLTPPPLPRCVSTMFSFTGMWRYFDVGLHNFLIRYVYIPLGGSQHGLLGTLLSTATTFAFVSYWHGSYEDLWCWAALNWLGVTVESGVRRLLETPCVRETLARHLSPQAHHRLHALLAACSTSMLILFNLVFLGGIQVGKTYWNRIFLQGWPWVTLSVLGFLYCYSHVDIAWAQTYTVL
Chain of Membrane-bound ghrelin O-acyltransferase MBOAT4 (Mus musculus) (P0C7A3 whole entry): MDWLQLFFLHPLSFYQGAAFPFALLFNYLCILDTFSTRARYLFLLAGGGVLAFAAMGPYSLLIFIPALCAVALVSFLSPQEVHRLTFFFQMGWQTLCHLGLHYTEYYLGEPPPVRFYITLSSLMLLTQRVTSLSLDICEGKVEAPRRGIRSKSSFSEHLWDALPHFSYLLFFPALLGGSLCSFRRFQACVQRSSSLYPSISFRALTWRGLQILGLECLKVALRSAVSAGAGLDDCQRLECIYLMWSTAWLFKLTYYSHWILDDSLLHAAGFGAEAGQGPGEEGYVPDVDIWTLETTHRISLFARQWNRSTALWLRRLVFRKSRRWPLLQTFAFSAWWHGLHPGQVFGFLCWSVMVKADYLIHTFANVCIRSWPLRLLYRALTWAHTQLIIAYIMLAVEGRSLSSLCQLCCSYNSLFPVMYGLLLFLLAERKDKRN

Activity (Axin-2 (Homo sapiens) [2]): Active
IC50 [7]: 0.23 µM
SMILES: Cc1ccnc2c(NC(=O)c3ccc(N4C(=O)[C@@H]5[C@H](C4=O)[C@@H]4C=C[C@H]5C4)cc3)cccc12
inhibition [1]: inactive
inhibition [3]: Active
inhibition [4]: Active
inhibition [5]: inactive
inhibition (DLD-1 [6]): Active
inhibition [8]: Active
inhibition [9]: Active
inhibition (Danio rerio): Active

Activity (Axin-2 (Homo sapiens) [10]): Active
Activity (Axin-2 (Homo sapiens) [2]): Active
inhibition [12]: Active
Activity (L [14]): inactive
Activity (L [15]): inactive
SMILES: O=C(Nc1cccc2cccnc12)c1ccc(N2C(=O)[C@@H]3[C@H](C2=O)[C@@H]2C=C[C@H]3C2)cc1
inhibition [1]: inactive
inhibition (DLD-1 [11]): inactive
inhibition [3]: Active
inhibition (L929): Active
inhibition [4]: Active
Activity (Cos1): inactive
inhibition [5]: inactive
inhibition (DLD-1 [6]): Active
Activity (HEK293): inactive
inhibition (DLD-1 [13]): Active
inhibition [8]: Active
inhibition [9]: Active
inhibition (Danio rerio): Active

Activity [17]: inactive
inhibition [18]: inactive
inhibition [19]: inactive
inhibition [20]: inactive
inhibition [21]: inactive
inhibition [23]: Active
inhibition [24]: inactive
inhibition [25]: inactive
inhibition [26]: inactive
inhibition [28]: Active
inhibition [29]: inactive
inhibition [30]: Active
inhibition [31]: Active
inhibition [33]: inactive
inhibition [34]: inactive
inhibition [35]: inactive
Activity [36]: Active
inhibition [37]: Active
inhibition [38]: inactive
SMILES: Cc1ccc2nc(NC(=O)CSc3nc4c(c(=O)n3-c3ccccc3)SCC4)sc2c1
inhibition [16]: inactive
inhibition [22]: Active
inhibition [27]: Active
inhibition [32]: Active
inhibition (Danio rerio): inactive
